Source: paper PMC8760560 (iScience, 2021)

Assays:
[1] = tested on: mouse embryonic stem (ES) cells; conditions: 100 μM; ref Wei et al., 2012; cited from earlier work
[2] = tested on: cADPR-evoked Ca^2+ release; assay: cADPR-evoked Ca2+ release in sea urchin egg homogenate; format: biochemical, Strongylocentrotus purpuratus; conditions: for mode of inhibition of cADPR action: cADPR concentration-response curves at increasing inhibitor concentrations; for inhibition of cADPR-evoked Ca2+ signals: primary screen, 6 min preincubation
In short: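 Primary screen in S. purpuratus egg homogenate, loaded with Ca2+ and 3 μM fluo-3 at 17°C and diluted stepwise to 1.25% over 3 h. Fluo-3 was read at ex 485/em 525 nm. Library compounds at 25 μM final were preincubated for 6 min (35 cycles), then cADPR 300 nM final was added. Screens ran in singlicate or duplicate, with Z' calculated from vehicle and cADPR responses.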

[3] = tested on: NAADP-evoked Ca^2+ release; conditions: data from a recent screen against NAADP action; ref Gunaratne et al., 2018; cited from earlier work
[4] = tested on: NAADP-evoked Ca^2+ release; assay: NAADP-evoked Ca2+ release in sea urchin egg homogenate; format: biochemical, Strongylocentrotus purpuratus; conditions: NAADP 200 nM; at concentrations completely inhibiting cADPR-evoked signals
IP3-evoked Ca^2+ release = assay: IP3-evoked Ca2+ release in sea urchin egg homogenate; format: biochemical, Strongylocentrotus purpuratus; conditions: IP3 500 nM; at concentrations completely inhibiting cADPR-evoked signals
[5] = tested on: RyRs (caffeine-evoked Ca^2+ release); assay: caffeine-evoked Ca2+ release in sea urchin egg homogenate; format: biochemical, Strongylocentrotus purpuratus; conditions: caffeine 15 mM
In short: (§1)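 Fluo-3-loaded S. purpuratus egg homogenate (1.25%, pH 7.2 intracellular-like medium, 17°C loading) was preincubated with increasing test compound concentrations. Release was then evoked by cADPR 300 nM, caffeine 15 mM or ryanodine 100 μM, with fluorescence read at ex 485/em 525 nm. Concentration-response data came from three independent biological experiments with four technical replicates each.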

[6] = tested on: RyRs (ryanodine-evoked Ca^2+ release); assay: ryanodine-evoked Ca2+ release in sea urchin egg homogenate; format: biochemical, Strongylocentrotus purpuratus; conditions: ryanodine 100 μM
In short: as §1

[7] = tested on: cADPR-sensitive Ca^2+ stores; format: biochemical, Strongylocentrotus purpuratus; conditions: ≤100μM
U2OS cells = assay: cADPR microinjection into single U2OS cells expressing GCaMP-6M; format: cell-based, human; conditions: 5 μM preincubation; cADPR 30 μM pipette concentration
In short: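 U2OS cells were transfected with GCaMP-6M two days prior, seeded on collagen dishes and perfused with Ca2+-free HBSS. Cells in 5 μM test compound or 0.05% DMSO were microinjected with intracellular buffer (110 mM KCl, 10 mM NaCl, 20 mM HEPES, pH 7.2) containing vehicle or cADPR, giving about 300 nM intracellular. Spinning-disk imaging (ex 488 nm) gave peak ΔF/F0 and area under curve. Data from three independent experiments, mean ± stdev.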

[8] = tested on: human induced pluripotent stem cells (iPSCs); assay: cardiomyocyte differentiation of induced pluripotent stem cells; format: cell-based; conditions: 1 μM for 5 days, versus control cultures
In short: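 Human iPSCs derived from dermal fibroblasts were grown on Matrigel in mTeSR1 and differentiated by Wnt modulation (CHIR, then 5 μM IWP-4 at day 3). From day 0 they received 1 μM test compound (from a 10 mM DMSO stock) or DMSO for 23 h or 5 days. Troponin T-positive cells per Hoechst-stained nuclei were counted at day 8 or 15. Western blot troponin T was normalized to GAPDH as % vehicle. Three independent experiments, mean ± stdev.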

RyR1 = RyR1 (Sus scrofa, UniProt P16960); assay: [3H]-ryanodine binding to skeletal SR vesicles; set-up: species or system porcine
RyR1, sequence (P16960 whole entry): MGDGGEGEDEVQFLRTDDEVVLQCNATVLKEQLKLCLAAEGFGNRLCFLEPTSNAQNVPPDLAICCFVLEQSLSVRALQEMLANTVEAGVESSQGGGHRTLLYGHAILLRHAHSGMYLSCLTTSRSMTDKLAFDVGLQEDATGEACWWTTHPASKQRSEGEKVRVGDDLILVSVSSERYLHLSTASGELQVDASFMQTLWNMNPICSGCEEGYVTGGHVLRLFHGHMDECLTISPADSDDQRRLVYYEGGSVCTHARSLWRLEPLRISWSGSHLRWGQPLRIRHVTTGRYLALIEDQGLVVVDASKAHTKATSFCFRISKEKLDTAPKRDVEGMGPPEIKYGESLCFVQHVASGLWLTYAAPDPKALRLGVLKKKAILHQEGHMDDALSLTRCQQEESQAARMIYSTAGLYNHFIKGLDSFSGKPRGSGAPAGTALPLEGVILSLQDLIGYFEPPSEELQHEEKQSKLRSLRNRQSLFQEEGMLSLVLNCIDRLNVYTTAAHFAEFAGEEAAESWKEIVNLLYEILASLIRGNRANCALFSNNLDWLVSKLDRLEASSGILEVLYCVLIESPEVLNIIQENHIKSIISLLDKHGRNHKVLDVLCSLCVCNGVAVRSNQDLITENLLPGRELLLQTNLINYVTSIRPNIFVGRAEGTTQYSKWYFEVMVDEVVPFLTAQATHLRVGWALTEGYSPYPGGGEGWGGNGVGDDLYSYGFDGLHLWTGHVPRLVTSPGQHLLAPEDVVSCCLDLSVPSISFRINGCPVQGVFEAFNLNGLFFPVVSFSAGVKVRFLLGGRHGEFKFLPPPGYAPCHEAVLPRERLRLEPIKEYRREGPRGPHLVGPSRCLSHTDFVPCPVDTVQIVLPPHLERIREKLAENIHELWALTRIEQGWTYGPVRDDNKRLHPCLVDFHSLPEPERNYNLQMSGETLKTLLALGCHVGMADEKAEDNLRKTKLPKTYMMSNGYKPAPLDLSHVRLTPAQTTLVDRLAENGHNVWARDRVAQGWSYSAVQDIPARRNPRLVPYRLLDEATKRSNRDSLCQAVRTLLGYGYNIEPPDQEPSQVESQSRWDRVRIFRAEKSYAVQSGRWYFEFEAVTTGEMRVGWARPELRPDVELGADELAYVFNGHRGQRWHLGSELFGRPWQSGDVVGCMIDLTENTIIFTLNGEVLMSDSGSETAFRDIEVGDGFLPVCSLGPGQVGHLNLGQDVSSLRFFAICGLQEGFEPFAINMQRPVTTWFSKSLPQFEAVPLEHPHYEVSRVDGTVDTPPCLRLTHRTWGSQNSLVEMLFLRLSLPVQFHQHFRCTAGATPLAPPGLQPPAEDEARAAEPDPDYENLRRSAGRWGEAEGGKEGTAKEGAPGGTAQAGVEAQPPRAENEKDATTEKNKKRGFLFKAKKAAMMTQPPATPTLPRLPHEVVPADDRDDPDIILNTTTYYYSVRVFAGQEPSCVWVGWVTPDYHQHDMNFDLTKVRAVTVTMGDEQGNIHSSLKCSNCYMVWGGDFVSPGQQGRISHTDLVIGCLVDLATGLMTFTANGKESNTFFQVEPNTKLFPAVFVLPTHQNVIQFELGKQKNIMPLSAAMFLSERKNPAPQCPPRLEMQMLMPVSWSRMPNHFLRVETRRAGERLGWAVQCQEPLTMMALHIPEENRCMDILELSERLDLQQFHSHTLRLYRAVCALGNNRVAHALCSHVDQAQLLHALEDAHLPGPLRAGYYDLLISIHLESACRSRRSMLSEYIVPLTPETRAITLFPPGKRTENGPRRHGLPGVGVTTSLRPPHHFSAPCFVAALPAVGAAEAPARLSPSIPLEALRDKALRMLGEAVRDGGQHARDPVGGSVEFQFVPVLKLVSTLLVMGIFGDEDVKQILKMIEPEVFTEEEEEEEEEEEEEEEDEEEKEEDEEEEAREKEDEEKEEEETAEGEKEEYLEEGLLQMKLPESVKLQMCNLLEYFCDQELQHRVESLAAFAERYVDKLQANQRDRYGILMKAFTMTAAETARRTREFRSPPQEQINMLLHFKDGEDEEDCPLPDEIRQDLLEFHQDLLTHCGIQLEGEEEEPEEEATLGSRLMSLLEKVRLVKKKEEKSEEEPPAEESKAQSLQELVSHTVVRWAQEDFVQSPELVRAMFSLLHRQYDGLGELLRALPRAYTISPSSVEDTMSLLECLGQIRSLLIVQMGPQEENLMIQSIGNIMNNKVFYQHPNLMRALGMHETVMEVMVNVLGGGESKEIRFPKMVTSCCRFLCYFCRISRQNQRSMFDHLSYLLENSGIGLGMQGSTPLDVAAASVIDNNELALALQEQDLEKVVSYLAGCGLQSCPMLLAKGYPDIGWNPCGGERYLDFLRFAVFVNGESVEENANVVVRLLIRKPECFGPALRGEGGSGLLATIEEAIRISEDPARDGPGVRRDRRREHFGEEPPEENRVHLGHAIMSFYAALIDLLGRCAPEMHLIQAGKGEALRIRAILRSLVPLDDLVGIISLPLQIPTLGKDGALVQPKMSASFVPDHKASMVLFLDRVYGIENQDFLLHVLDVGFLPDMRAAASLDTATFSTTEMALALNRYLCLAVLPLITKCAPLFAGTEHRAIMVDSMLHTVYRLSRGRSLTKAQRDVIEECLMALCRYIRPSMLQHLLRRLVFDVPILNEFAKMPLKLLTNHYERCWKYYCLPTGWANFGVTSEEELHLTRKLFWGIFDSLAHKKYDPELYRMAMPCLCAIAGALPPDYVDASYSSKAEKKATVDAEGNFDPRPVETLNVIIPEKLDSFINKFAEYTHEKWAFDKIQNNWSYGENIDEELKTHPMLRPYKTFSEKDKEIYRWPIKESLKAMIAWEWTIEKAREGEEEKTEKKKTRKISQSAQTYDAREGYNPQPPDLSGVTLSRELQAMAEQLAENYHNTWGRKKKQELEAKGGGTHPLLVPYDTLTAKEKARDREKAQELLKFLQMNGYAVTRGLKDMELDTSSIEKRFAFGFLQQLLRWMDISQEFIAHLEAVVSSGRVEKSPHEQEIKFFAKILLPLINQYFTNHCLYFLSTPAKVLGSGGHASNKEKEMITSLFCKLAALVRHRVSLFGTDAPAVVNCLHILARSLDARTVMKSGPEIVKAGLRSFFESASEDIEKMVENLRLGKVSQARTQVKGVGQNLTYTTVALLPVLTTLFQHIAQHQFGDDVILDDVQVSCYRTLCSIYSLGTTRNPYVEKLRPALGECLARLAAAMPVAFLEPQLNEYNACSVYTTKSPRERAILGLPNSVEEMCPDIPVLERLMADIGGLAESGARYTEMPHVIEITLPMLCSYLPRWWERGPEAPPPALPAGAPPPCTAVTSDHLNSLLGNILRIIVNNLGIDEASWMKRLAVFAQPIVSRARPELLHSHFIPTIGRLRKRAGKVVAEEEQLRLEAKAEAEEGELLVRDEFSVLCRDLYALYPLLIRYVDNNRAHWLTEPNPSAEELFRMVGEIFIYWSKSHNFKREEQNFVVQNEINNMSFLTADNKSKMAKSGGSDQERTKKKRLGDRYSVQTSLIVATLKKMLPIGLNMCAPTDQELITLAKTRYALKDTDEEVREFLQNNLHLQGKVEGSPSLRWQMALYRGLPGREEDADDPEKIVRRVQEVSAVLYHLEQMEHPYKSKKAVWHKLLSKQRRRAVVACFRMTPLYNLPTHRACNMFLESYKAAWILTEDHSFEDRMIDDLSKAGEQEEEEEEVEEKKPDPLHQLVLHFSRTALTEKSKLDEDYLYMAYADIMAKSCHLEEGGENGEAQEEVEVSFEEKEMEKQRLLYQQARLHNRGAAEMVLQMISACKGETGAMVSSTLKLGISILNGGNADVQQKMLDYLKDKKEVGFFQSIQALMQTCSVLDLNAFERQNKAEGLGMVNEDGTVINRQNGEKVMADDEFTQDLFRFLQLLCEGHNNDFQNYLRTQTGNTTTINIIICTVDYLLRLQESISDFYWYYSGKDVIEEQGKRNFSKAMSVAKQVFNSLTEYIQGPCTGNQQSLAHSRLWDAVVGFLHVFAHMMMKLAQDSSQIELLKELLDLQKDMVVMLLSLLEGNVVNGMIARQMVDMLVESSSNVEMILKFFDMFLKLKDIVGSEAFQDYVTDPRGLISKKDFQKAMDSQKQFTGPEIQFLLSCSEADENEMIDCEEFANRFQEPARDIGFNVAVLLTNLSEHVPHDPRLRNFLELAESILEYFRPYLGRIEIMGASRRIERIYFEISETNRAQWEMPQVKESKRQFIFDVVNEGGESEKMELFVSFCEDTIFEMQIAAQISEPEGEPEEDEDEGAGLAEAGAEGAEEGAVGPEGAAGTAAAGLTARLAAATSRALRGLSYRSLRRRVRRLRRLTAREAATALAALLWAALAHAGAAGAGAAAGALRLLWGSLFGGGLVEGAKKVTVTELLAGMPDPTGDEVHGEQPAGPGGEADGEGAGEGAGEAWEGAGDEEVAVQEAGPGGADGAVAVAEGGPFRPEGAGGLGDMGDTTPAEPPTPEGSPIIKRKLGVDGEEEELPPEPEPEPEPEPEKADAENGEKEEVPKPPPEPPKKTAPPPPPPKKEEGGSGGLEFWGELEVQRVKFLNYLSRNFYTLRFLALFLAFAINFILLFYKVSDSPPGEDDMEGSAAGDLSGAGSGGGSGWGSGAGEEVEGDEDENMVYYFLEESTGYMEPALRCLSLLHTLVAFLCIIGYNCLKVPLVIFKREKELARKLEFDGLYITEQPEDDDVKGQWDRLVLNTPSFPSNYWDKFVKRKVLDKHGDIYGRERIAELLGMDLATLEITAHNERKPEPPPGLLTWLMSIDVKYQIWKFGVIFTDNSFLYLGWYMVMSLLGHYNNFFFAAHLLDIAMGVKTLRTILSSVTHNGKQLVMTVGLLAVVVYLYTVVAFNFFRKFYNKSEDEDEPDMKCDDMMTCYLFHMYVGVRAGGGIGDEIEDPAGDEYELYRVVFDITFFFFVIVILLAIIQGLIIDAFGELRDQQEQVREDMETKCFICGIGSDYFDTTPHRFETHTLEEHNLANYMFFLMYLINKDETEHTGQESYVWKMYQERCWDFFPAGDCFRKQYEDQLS
In short: (§2)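 Porcine SR vesicles, skeletal (1 mg/mL, 10 nM [3H]-ryanodine) and cardiac (3 mg/mL, 7.5 nM [3H]-ryanodine), were incubated for 3 h at 37°C with test compound or 0.02% DMSO. The pH 7.0 K-PIPES buffer contained 150 mM KCl, 0.1 μM calmodulin, GSH, DTT, 1 mM EGTA and CaCl2 giving 100 nM or 30 μM free Ca2+. Non-specific binding was defined with 40 μM unlabeled ryanodine. Bound ligand was filtered and counted by scintillation, and expressed relative to DMSO. Three SR batches, triplicates.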

RyR2 = RyR2 (Sus scrofa, UniProt A0A5G2R1W3); assay: [3H]-ryanodine binding to cardiac SR vesicles; set-up: species or system porcine
In short: as §2

Molecule: 8-Br-cADPR
- effect on generation of cardiomyocytes [1]: promoted the generation of cardiomyocytes

Molecule: N=c1c2cc(Br)n3c2ncn1[C@@H]1O[C@H](COP(=O)(O)OP(=O)(O)OC[C@H]2O[C@@H]3C(O)[C@H]2O)C(O)C1O (some centres unmarked) [8-Br-7-deaza-cADPR]
- mode of inhibition of cADPR action [2]: competitive inhibitors

Molecule: CNc1ccc2oc(C[C@H]3O[C@@]4(CC[C@H]3C)O[C@H]([C@H](C)C(=O)c3ccc[nH]3)[C@H](C)C[C@H]4C)nc2c1C(=O)O [A23187]
- effect on cADPR-evoked Ca2+ responses in primary screen ([2]; 25 μM, positive control): inhibited
- effect on NAADP-evoked Ca2+ responses in screen [3]: inhibited

Molecule: CC1=C(C(=O)OC2CCCCC2)C(c2ccc([N+](=O)[O-])cc2)C2=C(CC(C)(C)CC2=O)N1 (centres unmarked) [FLI-06, cyclohexyl 2,7,7-trimethyl-4-(4-nitrophenyl)-5-oxo-1,4,5,6,7,8-hexahydroquinoline-3-carboxylate]
- effect on cADPR-evoked Ca2+ signals ([2]; cADPR 300 nM): blocked
- mode of inhibition of cADPR action [2]: non-competitive inhibition
- IC50 ([2]; read-out: IC50, inhibition of cADPR-evoked Ca2+ release, sea urchin egg homogenate, cADPR 300 nM): 260 ± 23 nM
- effect on NAADP-evoked Ca2+ release [4]: did not impact
- effect on IP3-evoked Ca2+ release (IP3-evoked Ca^2+ release): did not impact
- effect on caffeine-evoked Ca2+ release [5]: blocked
- effect on ryanodine-evoked Ca2+ release [6]: blocked
- intrinsic agonist activity (Ca2+ elevation without cADPR) [7]: did not result from any intrinsic agonist activity
- effect on cADPR-evoked Ca2+ transient (U2OS cells): reduced
- contraction phenotype [8]: earlier contraction phenotype
- expression of cardiomyocyte-specific troponin T [8]: enhanced expression
- effect on [3H]-ryanodine binding (RyR1; contracting 30 μM free Ca2+): inhibited
- effect on [3H]-ryanodine binding (RyR1; relaxed 100 nM free Ca2+): inhibited
- effect on [3H]-ryanodine binding (RyR2; contracting 30 μM free Ca2+): inhibited
- effect on [3H]-ryanodine binding (RyR2; relaxed 100 nM free Ca2+): inhibited

Molecule: N=c1c2ncn3c2ncn1[C@@H]1O[C@H](COP(=O)(O)OP(=O)(O)OC[C@H]2O[C@@H]3[C@H](O)[C@@H]2O)[C@@H](O)[C@H]1O [cADPR, cyclic adenosine 5′-diphosphate ribose]
- effect on [3H]-ryanodine binding (RyR1; contracting 30 μM free Ca2+): did not elicit any effects
- effect on [3H]-ryanodine binding (RyR1; relaxed 100 nM free Ca2+): did not elicit any effects
- effect on [3H]-ryanodine binding (RyR2; contracting 30 μM free Ca2+): did not elicit any effects
- effect on [3H]-ryanodine binding (RyR2; relaxed 100 nM free Ca2+): did not elicit any effects

Molecule: COC(=O)C1=C(C)NC(C)=C(C(=O)OC)C1c1ccccc1[N+](=O)[O-] [nifedipine, dimethyl 2,6-dimethyl-4-(2-nitrophenyl)-1,4-dihydropyridine-3,5-dicarboxylate]
- inhibition of cADPR-evoked Ca2+ signals ([2]; 25 μM): ~3%

Molecule: COCCOC(=O)C1=C(C)NC(C)=C(C(=O)OC(C)C)C1c1cccc([N+](=O)[O-])c1 (centres unmarked) [nimodipine, 3-O-(2-methoxyethyl) 5-O-propan-2-yl 2,6-dimethyl-4-(3-nitrophenyl)-1,4-dihydropyridine-3,5-dicarboxylate]
- inhibition of cADPR-evoked Ca2+ signals ([2]; 25 μM): ~5%

Molecule: NC(=S)c1ccc[n+]([C@@H]2O[C@H](COP(=O)([O-])OP(=O)(O)OC[C@H]3O[C@@H](n4cnc5c(N)ncnc54)[C@H](OP(=O)(O)O)[C@@H]3O)[C@@H](O)[C@H]2O)c1 [thio-NADP]
- effect on NAADP-evoked Ca2+ responses in screen [3]: selectively desensitized
